Measurements taken from ChEMBL document CHEMBL1138193, “Synthesis and biological activity of 7-phenyl-6,9-dihydro-3H-pyrrolo[3,2-f]quinolin-9-ones: a new class of antimitotic agents devoid of aromatase activity” (J Med Chem, 2006).
Activity calls are given as the source filed them. The rule behind the calls is not given here.

Columns and labels:
ARO = experiment: Cytotoxicity against human Aro cells by MTT assay; type: functional, cell-based
How it was run: (§1)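 MTT colorimetric proliferation assay on human and murine tumour cell lines. Compounds tested over 50 to 0.1 µM; IC50 calculated from the concentration response.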

NCI-H295R = experiment: Cytotoxicity against human H295R cells by MTT assay; type: functional, cell-based; how it was run: as §1
Tubulin (Homo sapiens) [1] = target: T1, Tubulin (Homo sapiens) (UniProt P68371+Q9H4B7+P0DPH7+P68366+Q13509+Q71U36+P04350+Q3ZCM7+P07437+P68363+Q9BQE3+Q6PEY2+Q13885+Q9BVA1+Q9BUF5); experiment: Microtubule disassembly in Ovcar3 cells at 5 uM; type: functional, cell-based; settings: OVCAR-3
How it was run: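 Ovcar-3 cells exposed 18 h to 5 µM (drug-free and vincristine 5 µM controls), fixed, stained with anti-β-tubulin antibody, and microtubule distribution examined by fluorescence microscopy.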

4T1 = experiment: Cytotoxicity against mouse 4T1 cells by MTT assay; type: functional, cell-based; how it was run: as §1
BNL [2] = experiment: Cytotoxicity against mouse BNL cells by MTT assay; type: functional, cell-based; how it was run: as §1
Aromatase [3] = target: T2, Aromatase (Homo sapiens, UniProt P11511); experiment: Inhibition of aromatase activity in H295R cells at 5 uM; type: cell-based
T2 sequence (P11511 whole entry): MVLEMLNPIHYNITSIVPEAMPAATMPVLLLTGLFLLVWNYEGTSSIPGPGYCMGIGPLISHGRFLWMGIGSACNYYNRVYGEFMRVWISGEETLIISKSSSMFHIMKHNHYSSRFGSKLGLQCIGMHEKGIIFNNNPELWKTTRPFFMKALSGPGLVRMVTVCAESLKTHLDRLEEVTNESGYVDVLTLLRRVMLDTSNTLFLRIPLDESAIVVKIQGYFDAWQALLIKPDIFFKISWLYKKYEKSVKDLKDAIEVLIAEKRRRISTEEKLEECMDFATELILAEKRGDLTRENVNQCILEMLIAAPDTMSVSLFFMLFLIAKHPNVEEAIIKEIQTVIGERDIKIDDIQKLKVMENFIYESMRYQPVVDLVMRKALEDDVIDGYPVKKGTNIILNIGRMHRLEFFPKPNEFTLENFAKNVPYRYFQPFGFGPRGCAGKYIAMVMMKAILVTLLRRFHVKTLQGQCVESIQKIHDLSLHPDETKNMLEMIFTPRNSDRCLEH
How it was run: (§2)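 H295R cells cultured 24 h in DMEM-F12 with or without forskolin (25 µM). Compound (5, 10 or 15 µM) added 1 h before [1β-³H]androstenedione substrate (0.5 µM), then 2 h further exposure. Modified tritiated water release read-out as pmol ³H₂O/h/mg protein. Letrozole reference. Mean ± SEM of three experiments in triplicate.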

HepG2 [4] = experiment: Cytotoxicity against human HepG2 cells by MTT assay; type: functional, cell-based; how it was run: as §1
HepG2 [5] = experiment: Cell cycle arrest at G2/M phase in HepG2 cells at 5-10 uM; type: functional, Homo sapiens
PT-45 = experiment: Cytotoxicity against human PT45 cells by MTT assay; type: functional, cell-based; how it was run: as §1
Tubulin (Homo sapiens) [6] = target: T1, Tubulin (Homo sapiens); experiment: Inhibition of tubulin polymerization at 2.5 uM; type: protein-complex assay
How it was run: (§3)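 Fluorimetric microtubule polymerization kit using purified tubulin. Compound at 5, 2.5, 1.25 and 0.625 µM; fluorescence (ex 355/em 450 nm) read every minute for 60 min. Taxol and vincristine (3 µM) as references.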

BNL [7] = experiment: Cytotoxicity against BNL 1ME A.7R.1 cells subcutaneously implanted in BALB/c mouse at 40 mg/kg, ip; type: functional; settings: route intraperitoneal
How it was run: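 Male Balb/c mice implanted subcutaneously in the dorsal region with 10⁷ syngenic hepatocarcinoma cells. From day 2, daily intraperitoneal dosing at 40 mg/kg, with saline and vehicle control groups (n = 8-12 per group). Tumour measured daily by calipers over 10 days; volume = A × B²/2. Means ± SE.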

OVCAR-3 [8] = experiment: Cell cycle arrest at G2/M phase in Ovcar3 cells at 5-10 uM; type: functional, Homo sapiens
A549 = experiment: Cytotoxicity against human A549 cells by MTT assay; type: functional, cell-based
MCF7 = experiment: Cytotoxicity against human MCF7 cells by MTT assay; type: functional, cell-based; how it was run: as §1
OVCAR-3 [9] = experiment: Cytotoxicity against human Ovcar3 cells by MTT assay; type: functional, cell-based; how it was run: as §1
HT-29 = experiment: Cytotoxicity against human HT29 cells by MTT assay; type: functional, cell-based; how it was run: as §1
Tubulin (Homo sapiens) [10] = target: T1, Tubulin (Homo sapiens); experiment: Inhibition of tubulin polymerization at 5 uM; type: protein-complex assay; how it was run: as §3
HeLa = experiment: Cytotoxicity against human HeLa cells by MTT assay; type: functional, cell-based; how it was run: as §1
Aromatase [11] = target: T2, Aromatase; experiment: Inhibition of aromatase activity in H295R cells at 10 uM; type: cell-based; how it was run: as §2
Aromatase [12] = target: T2, Aromatase; experiment: Inhibition of aromatase activity in H295R cells at 15 uM; type: cell-based; how it was run: as §2

SMILES | IC50 (ARO) | IC50 (NCI-H295R) | Activity (Tubulin (Homo sapiens) [1]) | IC50 (4T1) | IC50 (BNL [2]) | Activity (Aromatase [3]) | IC50 (HepG2 [4]) | Activity (HepG2 [5]) | IC50 (PT-45) | Activity (Tubulin (Homo sapiens) [6]) | Activity (BNL [7]) | Activity (OVCAR-3 [8]) | IC50 (A549) | IC50 (MCF7) | IC50 (OVCAR-3 [9]) | IC50 (HT-29) | Activity (Tubulin (Homo sapiens) [10]) | IC50 (HeLa) | Activity (Aromatase [11]) | Activity (Aromatase [12])
CC[C@]1(O)C[C@H]2CN(CCc3c([nH]c4ccccc34)[C@@](C(=O)OC)(c3cc4c(cc3OC)N(C=O)[C@H]3[C@@](O)(C(=O)OC)[C@H](OC(C)=O)[C@]5(CC)C=CCN6CC[C@]43[C@@H]65)C2)C1 [VINCRISTINE] | 0.0001 µM | 0.09 µM | Active | 0.02 µM | 0.08 µM | – | – | – | – | – | – | – | – | – | – | – | – | – | – | –
O=c1cc(-c2ccccc2)[nH]c2ccc3[nH]ccc3c12 | 0.7 µM | 0.4 µM | Active | 2 µM | 3 µM | Not Active | 8 µM | 47.7% | 0.5 µM | Dose-dependent effect | 83.2% | 62% | 1 µM | 0.8 µM | 6 µM | 2 µM | Dose-dependent effect | 0.7 µM | Not Active | Not Active
CCN(CC)CCn1ccc2c3c(O)cc(-c4ccccc4)nc3ccc21 | 20 µM | 6 µM | – | 9 µM | 5 µM | – | 7 µM | 15.1% | 5 µM | – | – | 16.6% | 12 µM | 8 µM | 18 µM | 6 µM | – | 5 µM | – | –
CC(=O)O[C@H]1C(=O)[C@@]2(C)[C@H]([C@H](OC(=O)c3ccccc3)[C@]3(O)C[C@H](OC(=O)[C@H](O)[C@@H](NC(=O)c4ccccc4)c4ccccc4)C(C)=C1C3(C)C)[C@]1(OC(C)=O)CO[C@@H]1C[C@@H]2O [PACLITAXEL] | – | 0.08 µM | – | 0.2 µM | 0.2 µM | – | – | – | – | – | – | – | – | – | – | – | – | – | – | –
O=[N+]([O-])c1cccc(-c2cc(O)c3c(ccc4[nH]ccc43)n2)c1 | 39 µM | 40 µM | – | > 50 µM | > 50 µM | – | 30 µM | 15.8% | 45 µM | – | – | 10% | 32 µM | > 50 µM | > 50 µM | > 50 µM | – | 25 µM | – | –
N#Cc1cccc(-c2cc(O)c3c(ccc4[nH]ccc43)n2)c1 | 3 µM | > 50 µM | – | > 50 µM | 40 µM | – | 40 µM | 17.3% | 40 µM | – | – | 15% | > 50 µM | > 50 µM | > 50 µM | > 50 µM | – | 8 µM | – | –
Cc1cc(O)c2c(ccc3[nH]ccc32)n1 | > 50 µM | > 50 µM | – | > 50 µM | > 50 µM | – | > 50 µM | – | > 50 µM | – | – | – | > 50 µM | > 50 µM | > 50 µM | > 50 µM | – | > 50 µM | – | –
N#Cc1ccc(-c2cc(O)c3c(ccc4[nH]ccc43)n2)cc1 | 40 µM | 30 µM | – | 25 µM | 15 µM | – | 10 µM | 21.5% | 20 µM | – | – | 14.9% | 15 µM | 50 µM | 50 µM | > 50 µM | – | 15 µM | – | –
Oc1ccnc2ccc3[nH]ccc3c12 | > 50 µM | > 50 µM | – | > 50 µM | > 50 µM | – | > 50 µM | – | > 50 µM | – | – | – | > 50 µM | > 50 µM | > 50 µM | > 50 µM | – | > 50 µM | – | –
Oc1cc(-c2cccc(Br)c2)nc2ccc3[nH]ccc3c12 | 5 µM | 5 µM | – | 20 µM | 4 µM | Not Active | 6 µM | 40.3% | 6 µM | – | – | 42.9% | 6 µM | 5 µM | 10 µM | 9 µM | – | 5 µM | Not Active | Not Active
Cc1cccc(-c2cc(O)c3c(ccc4[nH]ccc43)n2)c1 | 7 µM | 8 µM | – | 25 µM | 6 µM | – | 10 µM | 16% | 7 µM | – | – | 19.5% | 6 µM | 7 µM | 20 µM | 8 µM | – | 6 µM | – | –
Nc1cccc(-c2cc(O)c3c(ccc4[nH]ccc43)n2)c1 | 30 µM | 50 µM | – | 50 µM | > 50 µM | – | 30 µM | 17.1% | 8 µM | – | – | 14% | 30 µM | 15 µM | 50 µM | > 50 µM | – | 7 µM | – | –
COc1cccc(-c2cc(O)c3c(ccc4[nH]ccc43)n2)c1 | 1 µM | 0.7 µM | – | 4 µM | 4 µM | Not Active | 6 µM | 49.3% | 0.7 µM | – | – | 65.3% | 2 µM | 2 µM | 7 µM | 6 µM | – | 0.7 µM | Not Active | Not Active
COC(=O)c1cc2c([nH]1)c(OC)cc1nc(-c3ccccc3)cc(O)c12 | > 50 µM | > 50 µM | – | > 50 µM | > 50 µM | – | > 50 µM | 15.4% | > 50 µM | – | – | 14.4% | > 50 µM | > 50 µM | > 50 µM | > 50 µM | – | > 50 µM | – | –
Oc1cc(-c2cccs2)nc2ccc3[nH]ccc3c12 | 7 µM | 5 µM | – | 20 µM | 8 µM | – | 10 µM | 15.6% | 8 µM | – | – | 17.5% | 15 µM | 7 µM | 25 µM | 30 µM | – | 6 µM | – | –
